# Legend:
# Assay type in all cases: functional
# [1] = test system: Meyerozyma guilliermondii; experiment: Tested for minimum inhibitory concentration against Candida guilliermondii 80 (C.g) at pH of 4.5.
# In short: (§1)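 Broth microdilution in malt extract broth, initial pH 4.5 or 6.5, with 1×10^3 CFU per 0.2 mL well of thawed stored cultures. Compound stocks were made in 5% DMSO/0.2% Tween 80 and diluted to final 0.05–100 μg/mL. Plates were incubated 48 h at 30 °C and read macroscopically. MIC was the lowest concentration with no detectable growth. Vehicle-only wells served as controls.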
# [2] = test system: Meyerozyma guilliermondii; experiment: Tested for minimum inhibitory concentration against Candida guilliermondii 80 (C.g) at pH of 6.5.; in short: as §1
# Candida tropicalis [3] = experiment: Tested for minimum inhibitory concentration against Candida tropicalis 43 (C.t) at pH of 6.5.; in short: as §1
# Candida albicans [4] = experiment: Tested for minimum inhibitory concentration against Candida albicans 124 (Candida albicans) at pH of 4.5.; in short: as §1
# Candida albicans [5] = experiment: Tested for minimum inhibitory concentration against Candida albicans 124 (Candida albicans) at pH of 6.5.; in short: as §1
# Pichia kudriavzevii [6] = experiment: Tested for minimum inhibitory concentration against Candida krusei 132 (C.k) at pH of 4.5.; in short: as §1
# Candida tropicalis [7] = experiment: Tested for minimum inhibitory concentration against Candida tropicalis 43 (C.t) at pH of 4.5.; in short: as §1
# Pichia kudriavzevii [8] = experiment: Tested for minimum inhibitory concentration against Candida krusei 132 (C.k) at pH of 6.5.; in short: as §1
SMILES,MIC [1] [mg/L],MIC [2] [mg/L],MIC (Candida tropicalis [3]) [mg/L],MIC (Candida albicans [4]) [mg/L],MIC (Candida albicans [5]) [mg/L],MIC (Pichia kudriavzevii [6]) [mg/L],MIC (Candida tropicalis [7]) [mg/L],MIC (Pichia kudriavzevii [8]) [mg/L]
CC[C@@H](C)[C@H]1C(=O)NCC(=O)N(C)[C@@H](C(C)C)C(=O)N[C@@H](Cc2ccc(OC)cc2)C(=O)O[C@H](C)C(=O)N2CCCC[C@H]2C(=O)N(C)[C@@H](C(C)C)C(=O)N[C@@H](C(C)C)C(=O)N(C)[C@@H](CCN=[N+]=[N-])C(=O)N(C)[C@@H]([C@@H](C)CC)C(=O)N1C,> 100,> 100,> 100,> 100,> 100,> 100,> 100,> 100
CC[C@@H](C)[C@H]1C(=O)NCC(=O)N(C)[C@@H](C(C)C)C(=O)N[C@@H](Cc2ccc(OC)cc2)C(=O)O[C@H](C)C(=O)N2CCCC[C@H]2C(=O)N(C)[C@@H](C(C)C)C(=O)N[C@@H](C(C)C)C(=O)N(C)[C@@H](CCOC(=O)CCC(=O)O)C(=O)N(C)[C@@H]([C@@H](C)CC)C(=O)N1C,> 100,> 100,> 100,> 100,> 100,> 100,> 100,> 100
CC[C@@H](C)[C@H]1C(=O)NCC(=O)N(C)[C@@H](C(C)C)C(=O)N[C@@H](Cc2ccc(OC)cc2)C(=O)O[C@H](C)C(=O)N2CCCC[C@H]2C(=O)N(C)[C@@H](C(C)C)C(=O)N[C@@H](C(C)C)C(=O)N(C)[C@@H](CCO)C(=O)N(C)[C@@H]([C@@H](C)CC)C(=O)N1C,> 100,> 100,> 100,> 100,> 100,> 100,> 100,> 100
CC[C@@H](C)[C@H]1C(=O)NCC(=O)N(C)[C@@H](C(C)C)C(=O)N[C@@H](Cc2ccc(OCc3ccc(Cl)cc3)cc2)C(=O)O[C@H](C)C(=O)N2CCCC[C@H]2C(=O)N(C)[C@@H](C(C)C)C(=O)N[C@@H](C(C)C)C(=O)N(C)[C@@H](CC(=O)O)C(=O)N(C)[C@@H]([C@@H](C)CC)C(=O)N1C,> 100,> 100,> 100,100,> 100,> 100,> 100,> 100
CC[C@@H](C)[C@H]1C(=O)NCC(=O)N(C)[C@@H](C(C)C)C(=O)N[C@@H](Cc2ccc(OCc3ccccc3)cc2)C(=O)O[C@H](C)C(=O)N2CCCC[C@H]2C(=O)N(C)[C@@H](C(C)C)C(=O)N[C@@H](C(C)C)C(=O)N(C)[C@@H](CC(=O)O)C(=O)N(C)[C@@H]([C@@H](C)CC)C(=O)N1C,> 100,> 100,> 100,50,> 100,> 100,> 100,> 100
CC[C@@H](C)[C@H]1C(=O)NCC(=O)N(C)[C@@H](C(C)C)C(=O)N[C@@H](Cc2ccc(OC)cc2)C(=O)O[C@H](C)C(=O)N2CCCC[C@H]2C(=O)N(C)[C@@H](C(C)C)C(=O)N[C@@H](C(C)C)C(=O)N(C)[C@@H](CC(=O)N(CC)CC)C(=O)N(C)[C@@H]([C@@H](C)CC)C(=O)N1C,> 100,> 100,> 100,> 100,> 100,> 100,> 100,> 100
CC[C@@H](C)[C@H]1C(=O)NCC(=O)N(C)[C@@H](C(C)C)C(=O)N[C@@H](Cc2ccc(O)cc2)C(=O)O[C@H](C)C(=O)N2CCCC[C@H]2C(=O)N(C)[C@@H](C(C)C)C(=O)N[C@@H](C(C)C)C(=O)N(C)[C@@H](CC(=O)O)C(=O)N(C)[C@@H]([C@@H](C)CC)C(=O)N1C,> 100,100,100,> 100,50,> 100,> 100,100
CC[C@@H](C)[C@H]1C(=O)NCC(=O)N(C)[C@@H](C(C)C)C(=O)N[C@@H](CC(=O)O)C(=O)O[C@H](C)C(=O)N2CCCC[C@H]2C(=O)N(C)[C@@H](C(C)C)C(=O)N[C@@H](C(C)C)C(=O)N(C)[C@@H](CC(=O)O)C(=O)N(C)[C@@H]([C@@H](C)CC)C(=O)N1C,> 100,> 100,> 100,100,> 100,> 100,> 100,> 100
C=CCOc1ccc(C[C@@H]2NC(=O)[C@H](C(C)C)N(C)C(=O)CNC(=O)[C@H]([C@H](C)CC)N(C)C(=O)[C@H]([C@@H](C)CC)N(C)C(=O)[C@H](CC(=O)O)N(C)C(=O)[C@H](C(C)C)NC(=O)[C@H](C(C)C)N(C)C(=O)[C@@H]3CCCCN3C(=O)[C@@H](C)OC2=O)cc1,100,100,100,3.13,6.25,100,100,> 100
CC[C@H](C)[C@H]1C(=O)NCC(=O)N(C)[C@@H](C(C)C)C(=O)N[C@@H](Cc2ccc(OC)cc2)C(=O)N[C@@H](C)C(=O)N[C@H](C)C(=O)N2CCCC[C@H]2C(=O)N(C)[C@@H](C(C)C)C(=O)N[C@@H](C(C)C)C(=O)N(C)[C@@H](CC(=O)O)C(=O)N(C)[C@@H]([C@@H](C)CC)C(=O)N1C,50,> 100,> 100,12.5,> 100,> 100,100,> 100
CC[C@H](C)[C@H]1C(=O)NCC(=O)N(C)[C@@H](C(C)C)C(=O)N[C@@H](Cc2ccc(OC)cc2)C(=O)N[C@@H](C)C(=O)N[C@@H](C)C(=O)N2CCCC[C@H]2C(=O)N(C)[C@@H](C(C)C)C(=O)N[C@@H](C(C)C)C(=O)N(C)[C@@H](CC(=O)O)C(=O)N(C)[C@@H]([C@@H](C)CC)C(=O)N1C,> 100,> 100,> 100,> 100,> 100,> 100,> 100,> 100

# — ChEMBL document CHEMBL1127799, “Derivatives of a novel cyclopeptolide. 1. Synthesis, antifungal activity, and structure-activity relationships” (1994)
